Laboratory results taken from ChEMBL document CHEMBL2331322, “Synthesis and antimicrobial activity of some new benzo and naphthonitrile derivatives” (2013).
Values after ≈ are worked out from the molar mass of the structure shown.

Legend:
Format in all cases: functional
Fusarium oxysporum [1] = test: Antimicrobial activity against Fusarium oxysporum at 1 mg/mL after 48 hrs by agar disc diffusion method; details: read-out: DIZ
Outline: (§1)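 Sterile 5 mm filter paper disks were impregnated with test solution in DMF (1 mg/mL) and placed on agar plates seeded with the test organism, in triplicate. Bacteria were incubated at 37 °C for 24 h and fungi for […] (so in the source). The read-out was the average inhibition zone diameter around the disks, in mm.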

Bacillus subtilis [2] = test: Antimicrobial activity against Bacillus subtilis after 24 hrs by microdilution susceptibility test
Outline: (§2)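 MIC was determined by broth microdilution, using Müller–Hinton broth for bacteria and Sabouraud liquid medium for fungi. Stocks were made in DMF and serially diluted twofold. Wells were inoculated at 10⁶ CFU/mL and plates incubated at 36 °C for 24–48 h, with controls included. Only compounds giving agar-diffusion zones >14 mm were tested.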

Pseudomonas aeruginosa [3] = test: Antimicrobial activity against Pseudomonas aeruginosa at 1 mg/mL after 24 hrs by agar disc diffusion method; details: read-out: DIZ; outline: as §1
Bacillus thuringiensis [4] = test: Antimicrobial activity against Bacillus thuringiensis at 1 mg/mL after 24 hrs by agar disc diffusion method; details: read-out: DIZ; outline: as §1
Fusarium oxysporum [5] = test: Antimicrobial activity against Fusarium oxysporum after 48 hrs by microdilution susceptibility test; outline: as §2
Escherichia coli [6] = test: Antimicrobial activity against Escherichia coli at 1 mg/mL after 24 hrs by agar disc diffusion method; details: read-out: DIZ; outline: as §1
Escherichia coli [7] = test: Antimicrobial activity against Escherichia coli after 24 hrs by microdilution susceptibility test; outline: as §2
Botrytis fabae [8] = test: Antimicrobial activity against Botrytis fabae after 48 hrs by microdilution susceptibility test; outline: as §2
Bacillus thuringiensis [9] = test: Antimicrobial activity against Bacillus thuringiensis after 24 hrs by microdilution susceptibility test; outline: as §2
Pseudomonas aeruginosa [10] = test: Antimicrobial activity against Pseudomonas aeruginosa after 24 hrs by microdilution susceptibility test; outline: as §2
Botrytis fabae [11] = test: Antimicrobial activity against Botrytis fabae at 1 mg/mL […] by agar disc diffusion method; details: read-out: DIZ
Bacillus subtilis [12] = test: Antimicrobial activity against Bacillus subtilis at 1 mg/mL after 24 hrs by agar disc diffusion method; details: read-out: DIZ; outline: as §1

Compound	zone of inhibition at 1000 µg/mL (Fusarium oxysporum [1]) [mm]	MBC (Bacillus subtilis [2]) [µg/mL]	MIC (Bacillus subtilis [2]) [µg/mL]	zone of inhibition at 1000 µg/mL (Pseudomonas aeruginosa [3]) [mm]	zone of inhibition at 1000 µg/mL (Bacillus thuringiensis [4]) [mm]	MIC (Fusarium oxysporum [5]) [µg/mL]	zone of inhibition at 1000 µg/mL (Escherichia coli [6]) [mm]	MBC (Escherichia coli [7]) [µg/mL]	MIC (Escherichia coli [7]) [µg/mL]	MIC (Botrytis fabae [8]) [µg/mL]	MIC (Bacillus thuringiensis [9]) [µg/mL]	MIC (Pseudomonas aeruginosa [10]) [µg/mL]	zone of inhibition at 1000 µg/mL (Botrytis fabae [11]) [mm]	zone of inhibition at 1000 µg/mL (Bacillus subtilis [12]) [mm]
CCOC(=O)c1c2[nH]c(=N)c3ccccc3c2nn1-c1ccccc1	33	200 (≈ 602 µM)	25 (≈ 75.2 µM)	19	35	50 (≈ 150 µM)	20	200 (≈ 602 µM)	50 (≈ 150 µM)	25 (≈ 75.2 µM)	25 (≈ 75.2 µM)	50 (≈ 150 µM)	20	33
CCOC(=O)c1c2[nH]c(=N)c3ccccc3c2nn1-c1ccc(Cl)cc1	16	200 (≈ 545 µM)	25 (≈ 68.2 µM)	33	38	25 (≈ 68.2 µM)	25	200 (≈ 545 µM)	50 (≈ 136 µM)	50 (≈ 136 µM)	50 (≈ 136 µM)	25 (≈ 68.2 µM)	27	33
CCOC(=O)c1c2[nH]c(=N)c3ccccc3c2nn1-c1ccc(C)cc1	25	200 (≈ 577 µM)	25 (≈ 72.2 µM)	15	20	50 (≈ 144 µM)	15	200 (≈ 577 µM)	50 (≈ 144 µM)	50 (≈ 144 µM)	50 (≈ 144 µM)	50 (≈ 144 µM)	16	32
CCOC(=O)c1c2[nH]c(=N)c3ccccc3c2nn1-c1ccc(OC)cc1	38	200 (≈ 552 µM)	50 (≈ 138 µM)	20	37	25 (≈ 69 µM)	30	200 (≈ 552 µM)	50 (≈ 138 µM)	50 (≈ 138 µM)	25 (≈ 69 µM)	50 (≈ 138 µM)	19	40
CCOC(=O)c1c2[nH]c(=N)c3ccccc3c2nn1-c1ccc([N+](=O)[O-])cc1	19	200 (≈ 530 µM)	25 (≈ 66.2 µM)	16	37	25 (≈ 66.2 µM)	15	200 (≈ 530 µM)	50 (≈ 132 µM)	50 (≈ 132 µM)	25 (≈ 66.2 µM)	50 (≈ 132 µM)	20	38
N=c1[nH]c2nn(-c3ccccc3)nc2c2ccccc12	20	200 (≈ 765 µM)	50 (≈ 191 µM)	19	37	25 (≈ 95.7 µM)	20	200 (≈ 765 µM)	50 (≈ 191 µM)	25 (≈ 95.7 µM)	25 (≈ 95.7 µM)	50 (≈ 191 µM)	16	33
N=c1[nH]c2nn(-c3ccc(Cl)cc3)nc2c2ccccc12	15	200 (≈ 676 µM)	25 (≈ 84.5 µM)	19	38	25 (≈ 84.5 µM)	15	200 (≈ 676 µM)	50 (≈ 169 µM)	50 (≈ 169 µM)	25 (≈ 84.5 µM)	50 (≈ 169 µM)	15	32
Cc1ccc(-n2nc3[nH]c(=N)c4ccccc4c3n2)cc1	19	200 (≈ 726 µM)	50 (≈ 182 µM)	15	26	50 (≈ 182 µM)	15	200 (≈ 726 µM)	50 (≈ 182 µM)	50 (≈ 182 µM)	50 (≈ 182 µM)	50 (≈ 182 µM)	20	30
COc1ccc(-n2nc3[nH]c(=N)c4ccccc4c3n2)cc1	19	200 (≈ 687 µM)	50 (≈ 172 µM)	15	35	25 (≈ 85.8 µM)	19	200 (≈ 687 µM)	50 (≈ 172 µM)	25 (≈ 85.8 µM)	50 (≈ 172 µM)	50 (≈ 172 µM)	15	33
N=c1[nH]c2nn(-c3ccc([N+](=O)[O-])cc3)nc2c2ccccc12	15	200 (≈ 653 µM)	50 (≈ 163 µM)	15	38	25 (≈ 81.6 µM)	26	200 (≈ 653 µM)	25 (≈ 81.6 µM)	25 (≈ 81.6 µM)	50 (≈ 163 µM)	50 (≈ 163 µM)	16	38
N#CC1c2ccccc2C(=N)C(C#N)(C#N)C1c1ccc(Cl)cc1 (stereo unspecified)	20	200 (≈ 605 µM)	50 (≈ 151 µM)	31	33	50 (≈ 151 µM)	33	200 (≈ 605 µM)	100 (≈ 302 µM)	50 (≈ 151 µM)	50 (≈ 151 µM)	100 (≈ 302 µM)	26	20
COc1ccc(C2C(C#N)c3ccccc3C(=N)C2(C#N)C#N)cc1 (stereo unspecified)	19	200 (≈ 613 µM)	100 (≈ 306 µM)	26	18	50 (≈ 153 µM)	31	200 (≈ 613 µM)	100 (≈ 306 µM)	100 (≈ 306 µM)	100 (≈ 306 µM)	100 (≈ 306 µM)	20	15
COc1cc(-c2c(C#N)c(N)c3ccccc3c2C#N)cc(OC)c1OC	33	200 (≈ 557 µM)	50 (≈ 139 µM)	32	35	50 (≈ 139 µM)	35	200 (≈ 557 µM)	100 (≈ 278 µM)	50 (≈ 139 µM)	50 (≈ 139 µM)	100 (≈ 278 µM)	28	26
N#C/C(=C\c1ccc(Cl)cc1)c1ccccc1C#N	15	200 (≈ 756 µM)	50 (≈ 189 µM)	20	20	100 (≈ 378 µM)	15	200 (≈ 756 µM)	100 (≈ 378 µM)	100 (≈ 378 µM)	50 (≈ 189 µM)	100 (≈ 378 µM)	26	21
